What was measured:
Staphylococcus aureus [1] = experiment: Antibacterial activity against methicillin-resistant Staphylococcus aureus ATCC 43300 measured after 24 hrs; assay type: functional
In short: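 Broth microdilution modified from NCCLS. Mid-log bacteria at (0.5–1) × 10^5 CFU mL−1 in MHB, mixed with peptides serially diluted in 0.2% BSA. Incubated 24 h at 37 °C, read at A492. MIC taken as lowest concentration giving 95% growth inhibition. At least three independent experiments, each with three technical replicates.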

Escherichia coli [2] = experiment: Antibacterial activity against Escherichia coli K88 measured after 24 hrs; assay type: functional
In short: (§1)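 Broth microdilution adapted from NCCLS. Mid-log bacteria were diluted in MHB to a final (0.5–1) × 10^5 CFU mL−1. Peptides were serially diluted in 0.2% BSA and mixed with an equal volume of cells. After 24 h at 37 °C, MIC was read at A492 as the lowest concentration inhibiting 95% of growth. At least three independent experiments, each with three technical replicates.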

Salmonella typhimurium [3] = experiment: Antibacterial activity against Salmonella typhimurium C7731 measured after 24 hrs; assay type: functional, Salmonella enterica subsp. enterica serovar Typhimurium; in short: as §1
[4] = tested on: Staphylococcus epidermidis; experiment: Antibacterial activity against Staphylococcus epidermidis ATCC 12228 measured after 24 hrs; assay type: functional; in short: as §1
Candida albicans [5] = experiment: Antifungal activity against Candida albicans cgmcc2.2086 measured after 48 hrs by broth microdilution method; assay type: functional
In short: (§2)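 Modified CLSI M27-A2 microdilution. Yeast colonies were diluted in MOPS-buffered RPMI 1640 to a final (0.5–1) × 10^3 CFU mL−1 and mixed with an equal volume of peptide serially diluted in 0.2% BSA. After 48 h at 28 °C, MIC was read at A492 as the lowest concentration inhibiting 95% of growth. At least three independent experiments, each with three technical replicates.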

Candida parapsilosis = experiment: Antifungal activity against Candida parapsilosis cgmcc2.3989 measured after 48 hrs by broth microdilution method; assay type: functional; in short: as §2
Escherichia coli [6] = experiment: Bactericidal activity against Escherichia coli ATCC 25922 incubated for 24 hrs followed by replating on agar plate and measured after overnight incubation; assay type: functional; conditions: for MBC: ATCC 25922, 24 h, read-out: MBC>99.9
In short: (§3)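 After the 24 h, 37 °C MHB microdilution (0.5–1 × 10^5 CFU mL−1 inoculum, peptides diluted in 0.2% BSA), 50 μL from each well was plated on agar and incubated overnight. MBC was taken as the lowest concentration killing >99.9% of cells. Three or more independent experiments, each with triplicate technical replicates.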

Escherichia coli [7] = experiment: Bactericidal activity against Escherichia coli UB1005 incubated for 24 hrs followed by replating on agar plate and measured after overnight incubation; assay type: functional; conditions: for MBC: UB1005, 24 h, read-out: MBC>99.9
In short: (§4)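 Mid-log bacteria diluted in MHB to (0.5–1) × 10^5 CFU/mL and mixed 1:1 with peptide serially diluted in 0.2% BSA. After 24 h at 37 °C, 50 μL of each mixture was plated on agar and incubated overnight. MBC taken as the lowest concentration killing >99.9% of cells. At least three independent experiments, each with three technical replicates.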

[8] = Bactericidal activity against Salmonella pullorum ATCC 7913 incubated for 24 hrs followed by replating on agar plate and measured after overnight incubation; assay type: functional, Salmonella enterica subsp. enterica serovar Pullorum; conditions: Salmonella enterica, ATCC 7913, 24 h; read-out: MBC>99.9; in short: as §4
Pseudomonas aeruginosa = experiment: Bactericidal activity against Pseudomonas aeruginosa ATCC 27853 incubated for 24 hrs followed by replating on agar plate and measured after overnight incubation; assay type: functional; conditions: for MBC: ATCC 27853, 24 h, read-out: MBC>99.9; in short: as §4
Escherichia coli [9] = experiment: Bactericidal activity against Escherichia coli K88 incubated for 24 hrs followed by replating on agar plate and measured after overnight incubation; assay type: functional; conditions: for MBC: K88, 24 h, read-out: MBC>99.9; in short: as §4
Escherichia coli [10] = experiment: Bactericidal activity against Escherichia coli 078 incubated for 24 hrs followed by replating on agar plate and measured after overnight incubation; assay type: functional; conditions: for MBC: Escherichia coli, 078, 24 h, read-out: MBC>99.9; in short: as §3
Salmonella typhimurium [11] = experiment: Bactericidal activity against Salmonella typhimurium C7731 incubated for 24 hrs followed by replating on agar plate and measured after overnight incubation; assay type: functional, Salmonella enterica subsp. enterica serovar Typhimurium; conditions: for MBC: Salmonella enterica, C7731, 24 h, read-out: MBC>99.9; in short: as §4
Staphylococcus aureus [12] = experiment: Bactericidal activity against Staphylococcus aureus ATCC 29213 incubated for 24 hrs followed by replating on agar plate and measured after overnight incubation; assay type: functional; conditions: for MBC: ATCC 29213, 24 h, read-out: MBC>99.9
In short: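 After the 24 h, 37 °C MHB microdilution MIC assay, 50 μL from each well was plated on agar and incubated overnight. MBC taken as lowest peptide concentration killing >99.9% of cells. At least three independent experiments, each with three technical replicates.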

Escherichia coli [13] = experiment: Antibacterial activity against Escherichia coli ATCC 25922 measured after 18 to 24 hrs in presence of ZnCl2; assay type: functional
Escherichia coli [14] = experiment: Antibacterial activity against Escherichia coli ATCC 25922 measured after 18 to 24 hrs in presence of NH4Cl; assay type: functional
Staphylococcus aureus [15] = experiment: Antibacterial activity against Staphylococcus aureus ATCC 29213 measured after 18 to 24 hrs in presence of MgCl2; assay type: functional
Staphylococcus aureus [16] = experiment: Antibacterial activity against Staphylococcus aureus ATCC 29213 measured after 18 to 24 hrs in presence of ZnCl2; assay type: functional
In short: (§5)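 MIC broth microdilution (MHB, 0.2% BSA peptide diluent, A492, 95% inhibition) run in the presence of physiological salts at final concentrations of 6 μM NH4Cl or 8 μM ZnCl2. Three independent assays, each with three technical replicates.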

Staphylococcus aureus [17] = experiment: Antibacterial activity against Staphylococcus aureus ATCC 29213 measured after 18 to 24 hrs in presence of NH4Cl; assay type: functional; in short: as §5
Candida albicans [18] = experiment: Antifungal activity against Candida albicans cgmcc2.2086 measured after 48 hrs in presence of NaCl by broth microdilution method; assay type: functional
Candida albicans [19] = experiment: Antifungal activity against Candida albicans cgmcc2.2086 measured after 48 hrs in presence of MgCl by broth microdilution method; assay type: functional
Candida albicans [20] = experiment: Antifungal activity against Candida albicans cgmcc2.2086 measured after 48 hrs in presence of FeCl by broth microdilution method; assay type: functional
[21] = Therapeutic index, ratio of MHC10 for hemolytic activity in human RBC to MIC95 against Candida albicans cgmcc2.2086; assay type: toxicity; conditions: human red blood cells (erythrocytes), read-out: TI
In short: (§6)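 Therapeutic index = MHC divided by MIC. MHC is the lowest concentration giving >10% lysis of human RBC (1 h, 37 °C, 1-128 µM, A576). MIC is 95% growth inhibition by broth microdilution: bacteria in MHB 24 h at 37 °C; Candida in MOPS-buffered RPMI 1640 at (0.5–1) × 10^3 CFU mL−1, 48 h at 28 °C.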

[22] = Therapeutic index, ratio of MHC10 for hemolytic activity in human RBC to MIC95 against Candida parapsilosis cgmcc2.3989; assay type: toxicity; conditions: human red blood cells (erythrocytes), read-out: TI; in short: as §6
[23] = Therapeutic index, ratio of MHC10 for hemolytic activity in human RBC to MIC95 against Candida tropicalis cgmcc2.1975; assay type: toxicity; conditions: human red blood cells (erythrocytes), read-out: TI; in short: as §6
[24] = Salmonella enterica, C7731, 24 h
[25] = Lodderomyces parapsilosis, cgmcc2.3989, 48 h
[26] = Salmonella enterica subsp. enterica serovar Typhimurium

H-AARIILRARFR-NH2 showed an MIC95 (Staphylococcus aureus [1]; ATCC 43300, 24 h) of 2 µM, an MIC95 (Escherichia coli [2]; K88, 24 h) of 2 µM and an MIC95 (Salmonella typhimurium [3]; [24]) of 4 µM. The MIC95 ([4]; ATCC 12228, 24 h) was 2 µM, the MIC95 (Candida albicans [5]; cgmcc2.2086, 48 h) was 16 µM and the MIC95 (Candida parapsilosis; [25]) was 16 µM. It also gave an MBC (Escherichia coli [6]) of 4 µM, an MBC (Escherichia coli [7]) of 4 µM and an MBC [8] of 8 µM. The MBC (Pseudomonas aeruginosa) was 32 µM, the MBC (Escherichia coli [9]) was 4 µM and the MBC (Escherichia coli [10]) was 4 µM. It also gave an MBC (Salmonella typhimurium [11]) of 8 µM, an MBC (Staphylococcus aureus [12]) of 8 µM and an MIC95 (Escherichia coli [13]) of 4 µM. The MIC95 (Escherichia coli [14]) was 2 µM, the MIC95 (Staphylococcus aureus [15]) was 8 µM and the MIC95 (Staphylococcus aureus [16]) was 4 µM. For the same substance, the MIC95 (Staphylococcus aureus [17]) was 4 µM, the MIC95 (Candida albicans [18]; cgmcc2.2086, 48 h) was 64 µM and the MIC95 (Candida albicans [19]; cgmcc2.2086, 48 h) was 32 µM. For the same substance, the MIC95 (Candida albicans [20]; cgmcc2.2086, 48 h) was 16 µM, the selectivity ratio [21] was 25.4 and the selectivity ratio [22] was 25.4. It also gave a selectivity ratio [23] of 25.4.
H-AARIILRYRFR-NH2 showed an MIC95 (Staphylococcus aureus [1]; ATCC 43300, 24 h) of 4 µM, an MIC95 (Escherichia coli [2]; K88, 24 h) of 4 µM and an MIC95 (Salmonella typhimurium [3]; [24]) of 4 µM. It also gave an MIC95 ([4]; ATCC 12228, 24 h) of 2 µM, an MIC95 (Candida albicans [5]; cgmcc2.2086, 48 h) of 32 µM and an MIC95 (Candida parapsilosis; [25]) of 64 µM. It also gave an MBC (Escherichia coli [6]) of 16 µM, an MBC (Escherichia coli [7]) of 8 µM and an MBC [8] of 8 µM. The MBC (Pseudomonas aeruginosa) was 64 µM, the MBC (Escherichia coli [9]) was 8 µM and the MBC (Escherichia coli [10]) was 4 µM. It also gave an MBC (Salmonella typhimurium [11]) of 8 µM, an MBC (Staphylococcus aureus [12]) of 8 µM and an MIC95 (Escherichia coli [13]) of 8 µM. The MIC95 (Escherichia coli [14]) was 8 µM, the MIC95 (Staphylococcus aureus [15]) was 8 µM and the MIC95 (Staphylococcus aureus [16]) was 2 µM. The MIC95 (Staphylococcus aureus [17]) was 4 µM, the MIC95 (Candida albicans [18]; cgmcc2.2086, 48 h) was 128 µM and the MIC95 (Candida albicans [19]; cgmcc2.2086, 48 h) was 64 µM. It also gave an MIC95 (Candida albicans [20]; cgmcc2.2086, 48 h) of 64 µM, a selectivity ratio [21] of 8 and a selectivity ratio [22] of 8. For the same substance, the selectivity ratio [23] was 8.
GENTAMICIN showed an MIC95 (Staphylococcus aureus [1]) of 8 µM, an MIC95 (Escherichia coli [2]) of 1 µM and an MIC95 (Salmonella typhimurium [3]; [26]) of 1 µM. The MIC95 [4] was 1 µM, the MIC95 (Candida albicans [5]) was greater than 128 µM and the MIC95 (Candida parapsilosis) was greater than 128 µM. It also gave an MBC>99.9 (Escherichia coli [6]) of 1 µM, an MBC>99.9 (Escherichia coli [7]) of 1 µM and an MBC>99.9 (Pseudomonas aeruginosa) of 1 µM. The MBC>99.9 (Escherichia coli [9]) was 1 µM, the MBC>99.9 (Escherichia coli [10]) was 0.5 µM and the MBC>99.9 (Salmonella typhimurium [11]; [26]) was 2 µM. For the same substance, the MBC>99.9 (Staphylococcus aureus [12]) was 1 µM, the MIC95 (Escherichia coli [13]) was 1 µM and the MIC95 (Escherichia coli [14]) was 1 µM. The MIC95 (Staphylococcus aureus [15]) was 1 µM, the MIC95 (Staphylococcus aureus [16]) was 1 µM and the MIC95 (Staphylococcus aureus [17]) was 1 µM. The MIC95 (Candida albicans [18]) was greater than 128 µM, the MIC95 (Candida albicans [19]) was greater than 128 µM and the MIC95 (Candida albicans [20]) was greater than 128 µM.
H-AARRILRWIFR-NH2 gave an MIC95 (Staphylococcus aureus [1]; ATCC 43300, 24 h) of 8 µM, an MIC95 (Escherichia coli [2]; K88, 24 h) of 4 µM and an MIC95 (Salmonella typhimurium [3]; [24]) of 4 µM. It also gave an MIC95 ([4]; ATCC 12228, 24 h) of 4 µM, an MIC95 (Candida albicans [5]; cgmcc2.2086, 48 h) of 8 µM and an MIC95 (Candida parapsilosis; [25]) of 8 µM. For the same substance, the MBC (Escherichia coli [6]) was 4 µM, the MBC (Escherichia coli [7]) was 4 µM and the MBC [8] was 8 µM. It also gave an MBC (Pseudomonas aeruginosa) of 16 µM, an MBC (Escherichia coli [9]) of 8 µM and an MBC (Escherichia coli [10]) of 4 µM. For the same substance, the MBC (Salmonella typhimurium [11]) was 8 µM, the MBC (Staphylococcus aureus [12]) was 8 µM and the MIC95 (Escherichia coli [13]) was 8 µM. The MIC95 (Escherichia coli [14]) was 4 µM, the MIC95 (Staphylococcus aureus [15]) was 8 µM and the MIC95 (Staphylococcus aureus [16]) was 4 µM. For the same substance, the MIC95 (Staphylococcus aureus [17]) was 8 µM, the MIC95 (Candida albicans [18]; cgmcc2.2086, 48 h) was 32 µM and the MIC95 (Candida albicans [19]; cgmcc2.2086, 48 h) was 16 µM. The MIC95 (Candida albicans [20]; cgmcc2.2086, 48 h) was 8 µM, the selectivity ratio [21] was 40.3 and the selectivity ratio [22] was 40.3. For the same substance, the selectivity ratio [23] was 40.3.
